The subject of one data set is Rattus norvegicus. Briefly: Dose normalized AUC in Wistar rat at 10 mg/kg, po bid by LC/MS/MS analysis. In kind it is ADME, organism-based. Particulars: in vivo.
A short description of data set [1]: Clearance in Wistar rat at 3 mg/kg, iv by LC/MS/MS analysis. In kind it is ADME, organism-based. Particulars: in vivo.
Data set [2] has as its target T1, Signal peptide peptidase-like 2B (Homo sapiens, UniProt Q8TCT7).
T1 sequence (Q8TCT7 whole entry): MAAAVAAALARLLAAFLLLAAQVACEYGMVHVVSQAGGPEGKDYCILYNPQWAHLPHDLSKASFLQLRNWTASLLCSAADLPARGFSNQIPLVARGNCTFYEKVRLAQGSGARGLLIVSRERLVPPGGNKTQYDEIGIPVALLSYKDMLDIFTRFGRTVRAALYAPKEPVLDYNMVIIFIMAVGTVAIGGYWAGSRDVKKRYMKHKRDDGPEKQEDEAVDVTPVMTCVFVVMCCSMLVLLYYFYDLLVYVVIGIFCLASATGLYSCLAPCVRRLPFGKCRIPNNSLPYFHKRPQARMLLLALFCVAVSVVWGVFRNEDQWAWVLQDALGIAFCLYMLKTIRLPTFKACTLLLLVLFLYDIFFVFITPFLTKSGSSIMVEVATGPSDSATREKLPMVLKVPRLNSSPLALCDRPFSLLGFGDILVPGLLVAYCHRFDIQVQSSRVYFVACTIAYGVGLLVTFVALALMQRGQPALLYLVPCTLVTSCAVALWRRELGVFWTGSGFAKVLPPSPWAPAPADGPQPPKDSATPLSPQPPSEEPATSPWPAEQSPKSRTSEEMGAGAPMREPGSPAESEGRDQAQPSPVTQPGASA
Briefly: Inhibition of human SPPL2b expressed in human U2OS cells using EGFP-labeled TNFalpha (1 to 76 residues) NTF as substrate after 24 hrs by Hoechst staining based high content imaging assay. The format is cell-based. The method, boiled down: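 Stable U-2 OS lines expressing human SPPL2a, SPPL2b or SPP constitutively (mouse SPPL2a line analogous, mouse TNFα(aa1-77)-NTF-EGFP-NLS) with doxycycline-inducible EGFP substrate. 3000 cells/well, 3−4 h, then 11-point inhibitor 100 μM to 1 nM, 0.9% DMSO, 5 μg/mL doxycycline, 24 h 37 °C. PFA fixed, Hoechst nuclei; nuclear minus cytoplasmic EGFP intensity; inhibition vs 0.5 μM reference and DMSO; IC50 by nonlinear regression.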

The target in data set [3] is T2, Signal peptide peptidase-like 2A (Rattus norvegicus, UniProt D3ZNG3).
T2 sequence (D3ZNG3 whole entry): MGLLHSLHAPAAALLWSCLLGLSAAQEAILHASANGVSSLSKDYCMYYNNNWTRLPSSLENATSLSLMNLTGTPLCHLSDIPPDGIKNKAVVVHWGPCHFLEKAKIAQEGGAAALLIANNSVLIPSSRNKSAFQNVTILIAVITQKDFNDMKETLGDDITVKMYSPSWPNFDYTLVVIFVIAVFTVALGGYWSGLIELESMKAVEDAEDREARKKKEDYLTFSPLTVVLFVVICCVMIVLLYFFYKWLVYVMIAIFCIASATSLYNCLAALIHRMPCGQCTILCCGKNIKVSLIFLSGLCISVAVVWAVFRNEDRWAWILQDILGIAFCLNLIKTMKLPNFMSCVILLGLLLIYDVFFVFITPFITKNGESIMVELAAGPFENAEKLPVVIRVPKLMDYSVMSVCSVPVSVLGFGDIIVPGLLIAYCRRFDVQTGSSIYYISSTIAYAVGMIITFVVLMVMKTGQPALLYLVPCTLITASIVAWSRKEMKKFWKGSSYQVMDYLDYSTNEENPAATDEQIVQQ
Briefly: Inhibition of rat SPPL2a expressed in human U2OS cells using EGFP-labeled TNFalpha (1 to 77 residues) NLS as substrate after 24 hrs by Hoechst staining based high content imaging assay. The format is cell-based. The method, boiled down:
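Stable U-2 OS line with constitutive rat SPPL2a and doxycycline-inducible rat TNFα(aa1-77)-NTF–EGFP-NLS; 3000 cells/well, 3–4 h at 37 °C, then inhibitor in doxycycline medium, 11-point, 100 μM–1 nM final (0.9% DMSO, 5 μg/mL doxycycline), 24 h. PFA fixation, Hoechst nuclei; nuclear minus cytoplasmic-ring EGFP intensity. Normalised to DMSO and reference-inhibitor controls; IC50 by nonlinear regression.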

Data set [4] in a line: Total plasma concentration in mouse at 3 mg/kg administered via oral gavage measured after 16 hrs post dose by LC/MS/MS analysis. In kind it is ADME, organism-based. In short, it runs like this: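 Mice dosed by oral gavage in 0.5% MC:0.5% Tween or PEG:D5W 3:1. 50 μL blood taken retro-orbitally into LiHep tubes; in chronically dosed animals the trough sample came before the morning dose. Kept on ice, plasma separated by centrifugation at 2823g, 5 min, stored at −20 °C until analysis.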

Data set [5] in a line: Drug uptake in Lewis rat spleen at 30 mg/kg, po bid after 24 hrs by LC/MS/MS analysis. The format is ADME, organism-based. Particulars: read-out: Drug uptake.
Data set [6] has as its system Mus musculus. Briefly: Immunomodulatory activity in mouse assessed as reduction in total B cells in splenocyte administered via oral gavage bid at 8 and 16 hrs dosing interval between first and second dose respectively for 11 days measured 16 hrs post last dose on day 12 by B220 staining based flow cytometry. In kind it is functional, cell-based.
Data set [7] concerns Mus musculus. The data set can be described thus: Immunomodulatory activity in mouse assessed as reduction in marginal zone B cells in splenocyte at 3 to 30 mg/kg administered via oral gavage bid at 8 and 16 hrs dosing interval between first and second dose respectively for 11 days measured 16 hrs post last dose on day 12 by flow cytometry. The format is functional, organism-based. In short, it runs like this:
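Mice gavaged with compound in 0.5% MC:0.5% Tween or PEG:D5W 3:1. Spleens dissociated in GentleMACS, filtered at 40 μm, ACK red-cell lysis, counted; 1 × 10^6 splenocytes stained 30 min on ice in HBSS/2% FBS/5 mM EDTA with antimouse panels for B-cell subsets (B220, CD21, CD23, IgM, IgD) or dendritic cells (PDCA1, CD11c, MHCII, lineage markers); analyzed on Fortessa flow cytometer.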

Data set [8] concerns Mus musculus. Briefly: In vivo inhibition of gamma-secretase dependent Notch1 signaling in mouse assessed as effect on Hes1 mRNA level in thymus at 3 to 30 mg/kg, po bid administered at 8 and 16 hrs dosing interval between first and second dose respectively for 11 days measured 16 hrs post last dose on day 12 by RT-PCR analysis. In kind it is organism-based. In short, it runs like this:
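Thymus and jejunum excised into RNALater, 4 °C overnight, washed, frozen at −80 °C; total RNA from 10 mg tissue by MagNA Pure LC; Hes1 measured by TaqMan real-time PCR; significance by two-tailed heteroscedastic Student's t-test.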

Data set [9] can be described thus: Clearance in Sprague-Dawley rat at 1 mg/kg, iv by LC/MS/MS analysis. The format is ADME, organism-based. Particulars: in vivo. The method, boiled down:
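Female Sprague−Dawley rats with femoral artery and vein catheters implanted 96−120 h beforehand; cassette dosing iv 1 mg/kg per compound in NMP/PEG200 (30:70); arterial blood into EDTA tubes at several times, frozen; LC-MS/MS vs standard curve with QCs within 70−130%; noncompartmental analysis.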

Data set [10] in a line: Drug uptake in mouse spleen at 30 mg/kg, po administered as single dose after 4 hrs by LC/MS/MS analysis. In kind it is ADME, organism-based. Particulars: read-out: Drug uptake.
Data set [11] can be described thus: Drug uptake in mouse spleen at 100 mg/kg, po administered as single dose after 4 hrs by LC/MS/MS analysis. In kind it is ADME, organism-based. Particulars: read-out: Drug uptake.

Activity calls are given as the source filed them. The rule behind the calls is not given here.

On to `Cc1ncc(F)cc1NC(=O)C[C@H](C(=O)N[C@@H]1C(=O)N2CC3(CC3)CN2C(=O)c2ccccc21)C1CC1`, for which the AUC/dose in the data set on Rattus norvegicus was determined as 8787 nM·h. The clearance in data set [1] is 6 mL/min/kg. Moreover, the values for the IC50 in data set [2] and in data set [3] were 430 nM and 56 nM, respectively. The compound also had a concentration at 16 h in data set [4] of 0.8 nM. Further, the concentration at 24 h in data set [5] was found to be 4.45 µM. The Activity result was “Dose-dependent effect” in the data set on Mus musculus [6] and “Non-Toxic” in the data set with Mus musculus [8]. In addition, the result in the data set with Mus musculus [7] was Active.

As to `Cc1ccccc1NC(=O)C[C@@H](C)C(=O)N[C@@H]1C(=O)N2CCCN2Cc2ccccc21`, in data set [9], the clearance was determined as 45 mL/min/kg. The concentration at 4 h in [10] came out at 434 nM; in data set [11], 1440 nM.

Source of the values: ChEMBL document CHEMBL4043282, “Discovery of the First Potent, Selective, and Orally Bioavailable Signal Peptide Peptidase-Like 2a (SPPL2a) Inhibitor Displaying Pronounced Immunomodulatory Effects In Vivo” (J Med Chem, 2018).
